The list is not random: actives were taken first. Their share in the collection is about 3.5%.
RGS4 pot – RGS4 potentiation or activation; HEK293 M3R/inducible RGS4, carbachol calcium flux Fluo4; active compounds read low; B-score at 10 µM; 310,000 compounds, 0.92% hits; AID 463111;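 active = B-score of the integrated calcium signal more than 4 SD below the library mean, with starting fluorescence not abnormally high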;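 also: negative B-score means reduced calcium response which marks RGS4 activation or potentiation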
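Assay system: HEK293 FlpIn-TREx cells, stable M3R, doxycycline-inducible RGS4 / Probe or stimulus: carbachol, ECmax concentration / Times: overnight RGS4 induction, 30 min dye load 37 °C, 20 min compound RT / Signal: kinetic calcium fluorescence imaging with Fluo4-AM dye, 2 µM / Measure: Agonist-evoked peak-minus-minimum fluorescence over baseline, integrated ratio, B score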
RGS4 block – human RGS4 inhibition; P49798; 310,000 compounds, 0.45% hits; AID 463165; HEK293 M3R/RGS4 inducible, Fluo-4 calcium flux; active compounds read high; triggered by carbachol at its EC20; B-score at 10 µM;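 active = B-score, a plate-corrected calcium signal, over three deviations above library mean, with baseline fluorescence within five deviations of library mean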;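 also: RGS4 expression induced by doxycycline in cells with stable M3 receptor; B-score is computed from the integrated fluorescence ratio over baseline after carbachol; higher B-score means a larger calcium signal and so more RGS4 inhibition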
Target sequence (P49798 whole entry, looked up): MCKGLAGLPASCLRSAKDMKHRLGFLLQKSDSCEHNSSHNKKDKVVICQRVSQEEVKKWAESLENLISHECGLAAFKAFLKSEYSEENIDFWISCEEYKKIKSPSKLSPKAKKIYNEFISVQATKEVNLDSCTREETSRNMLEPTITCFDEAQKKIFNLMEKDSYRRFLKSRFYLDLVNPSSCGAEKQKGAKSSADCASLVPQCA
MrgX1 ag – human MrgX1 receptor agonism, primary screen; Q96LB2; MrgX1-HEK293 cells, Fluo-4 calcium fluorescence, agonist mode; active compounds read high; B-score at 10 µM; 310,000 compounds, 0.44% hits;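 active = calcium response B-score plate-corrected fluorescence ratio at least 3 library SD, with starting fluorescence B-score inside 5 SD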
Target sequence (Q96LB2 whole entry, looked up): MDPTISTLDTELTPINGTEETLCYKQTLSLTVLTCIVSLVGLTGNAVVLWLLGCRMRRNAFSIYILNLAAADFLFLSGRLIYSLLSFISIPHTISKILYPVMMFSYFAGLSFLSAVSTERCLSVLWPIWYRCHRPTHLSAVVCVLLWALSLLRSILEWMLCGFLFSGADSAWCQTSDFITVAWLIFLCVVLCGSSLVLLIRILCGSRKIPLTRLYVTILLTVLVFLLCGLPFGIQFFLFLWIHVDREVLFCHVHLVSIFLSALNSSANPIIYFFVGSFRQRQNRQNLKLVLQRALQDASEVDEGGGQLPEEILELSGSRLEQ
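Test system: HEK293 cells stably expressing human MrgX1 receptor; Input: fifteen thousand cells per well; Dosing: compound delivered in addition one of three; Schedule: overnight seeding, then 1 h dark dye loading; Technique: Fluo-4 NW calcium fluorescence; Measure: B-scored fluorescence response ratio; Controls: positive and negative controls per plate.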
MrgX1 PAM – allosterically activates human MrgX1 receptor signaling; MrgX1-HEK293, Fluo-4 calcium flux, FDSS; active compounds read high; B-score at 10 µM; 310,000 compounds, 0.63% hits; Q96LB2;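 active = plate-corrected calcium response at least 3 library SD above typical, normal starting fluorescence, not activating the receptor alone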;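 also: compound read alongside a low EC10 to EC30 dose of BAM8-22 agonist; peak minus trough fluorescence over baseline measured at the second addition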
MrgX1 antag – antagonists of human MrgX1 receptor; Q96LB2; MRGX1-HEK293 calcium flux, Fluo-4, BAM8-22 antagonism; active compounds read low; B-score at 10 µM; 310,000 compounds, 1.3% hits; AID 588676;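 active = calcium-response B-score plate-corrected more than 3 library SD below zero, starting fluorescence within 5 deviations, no agonist response on first addition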;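 also: peak minus trough fluorescence over baseline after final BAM8-22 challenge near maximal dose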
Each line names hits and unclear results; the compound was inactive in the other large screens.

C#CCOCCOCCOCCNc1nc(N2CCN(C(=O)C([C@@H](C)CC)n3cc(C(N)COC(=O)C(F)(F)F)nn3)CC2)nc(N2CCN(C(=O)C([C@@H](C)CC)n3cc(C(N)CC(C)C)nn3)CC2)n1 (some centres not stated)	none
CCOc1ccccc1NC(=O)NCCCCc1ccccc1	none
CCCOC(=O)c1ccc(NC(=O)Cc2cccs2)cc1	none
CC1Cc2cc(/C(O)=C3/C(=O)C(=O)N(CCN4CCOCC4)C3c3ccc([N+](=O)[O-])cc3)ccc2O1 (configuration not stated)	none
Cc1cccc(C(=O)O)c1NC(=O)Cc1cccc2ccccc12	none
Cn1c(=O)cc(OCC(=O)NCCCN2CCN(Cc3ccccc3)CC2)c2ccccc21	MrgX1 antag -4.54
O=C(NC1CCCC1)C1CCN(C(=O)c2cccc(Cl)c2)CC1	none
CCCc1cc(-c2[nH]ncc2-c2ccc(C(=O)OCC)o2)c(O)cc1O	none
CSc1ccc(OC2CCN(Cc3ccccc3)CC2)cc1	RGS4 pot -7.9
CCOC(=O)c1sc(=S)n(-c2ccccc2Cl)c1SC	RGS4 pot -8.8, MrgX1 PAM 10
N#CC1=C(N)SC(N)=C(C#N)C1c1cccc(Oc2ccccc2)c1	MrgX1 antag -6.5
COCCNC(=O)c1cccc(OC2CCN(C(C)COc3ccccc3)CC2)c1 (configuration not stated)	MrgX1 ag 32
CS(=O)(=O)N(CC(=O)NCc1ccccc1)c1ccc(Cl)cc1	none
CCN(CC)c1ccc(/C=C/c2ccc3ccc(OC)cc3[n+]2CC)cc1	RGS4 pot -8.5, MrgX1 antag -9.3
COc1cccc(C(=O)Nc2cccc(-c3ccc(N4CCOCC4)nn3)c2)c1OC	RGS4 pot -7.45
COc1cc(C(=O)NCCOc2cc(C)ccc2C(C)C)cc(OC)c1OC	MrgX1 antag -4.7
O=C(NC(Nc1nc2ccc([N+](=O)[O-])cc2s1)(C(F)(F)F)C(F)(F)F)c1cccnc1	none
COc1cccc2c1C(=O)C=C(C)C2=O	RGS4 pot -7.1, MrgX1 antag -7.7
Cc1ccc2occ(/C=N/NC(=O)c3ccc(O)cc3)c(=O)c2c1	none
Cc1cc(OCC(=O)NCC(c2cccs2)N2CCOCC2)ccc1C(C)C (configuration not stated)	none
COC(=O)C1(C(C[N+](=O)[O-])c2ccco2)C(=O)NCC1c1ccccc1 (configuration not stated)	MrgX1 ag 41.8
Cc1cc(NC(=O)Nc2cccc([N+](=O)[O-])c2)no1	none
CCCCCn1c(N2CCC(Cc3ccccc3)CC2)nc2c1c(=O)[nH]c(=O)n2C	RGS4 pot -9
COc1cc(/C=C2/C(=N)N3C=CSC3=NC2=O)ccc1OCCCOc1ccccc1C	none
CC(C)c1ccc(NC(=O)[C@@H](C)NC(=O)[C@@H]2Cc3ccccc3CN2)cc1	RGS4 pot -7.4
COc1ccc(Nc2nc(-c3ccc4c(c3)NC(=O)CO4)cs2)cc1	none
C=C(C)Cn1c(-c2cccc([N+](=O)[O-])c2)n[nH]c1=S	MrgX1 antag -4.8
O=C(c1ccccc1)c1ccc(OCCCN2CCCCC2)cc1	RGS4 pot -7.2
Cc1cc(C)c2nc(-c3ccncc3)cc(C(=O)N3CCN(Cc4ccccc4Cl)CC3)c2c1	RGS4 pot -7.4
O=C(CCC1CCN(Cc2ccccc2Cl)CC1)NC1CC1	none
CC1CCN(CCOCCOc2ccc(Br)cc2Cl)CC1	RGS4 pot -7.19
O=C1ON=C(c2ccc(Cl)cc2)/C1=C/c1ccc(O)cc1	MrgX1 ag 34.2
Cc1ccc(CSCc2ccc(C(=O)NCCCN3CCOCC3)o2)cc1	MrgX1 PAM 6.7
CCOC(=O)c1c(NC(=O)COc2cccc3c2CCN(CC)C3=O)sc2c1CCC2	none
O=C(Cc1cccs1)Nc1ccc(-c2nnn(CC(=O)N3CCOCC3)n2)cc1	MrgX1 antag -6.39
C=CCn1c2ccccc2c2nnc(SCCN3CCCCC3)nc21	RGS4 pot -7.3
COc1ccc(C(CNC(=O)c2ccccc2SC)N(C)C)cc1 (configuration not stated)	none
CCCC(=O)NC(=S)Nc1ccc(S(=O)(=O)N2CCc3ccccc32)cc1	none
C/C(=N\NC(=O)c1cccc([N+](=O)[O-])c1)c1ccncc1	none
Cn1cccc1/C=C1\SC(=Nc2ccccc2)NC1=O	none
Cc1ccc(S(=O)(=O)NCc2cn3ccccc3n2)c(C)c1	none
CC1(C(=O)Nc2c(F)c(F)c(F)c(F)c2F)CC1(Br)Br (configuration not stated)	none
O=Cc1ccc(N2N=C(c3ccccc3)CC2c2ccccc2)cc1 (configuration not stated)	RGS4 pot -10
CCC(NC(C)C)C(O)c1ccc(O)c2[nH]c(=O)ccc12 (configuration not stated)	MrgX1 ag 28
Cc1nc2ccccc2c(=O)n1CCN1CCOCC1	RGS4 pot -7.4
Cn1c(SCC(=O)c2c(N)n(C)c(=O)n(C)c2=O)nnc1-c1ccccc1	none
Cc1ccccc1Nc1nnc(SCC(=O)NC2CCCc3ccccc32)s1 (configuration not stated)	none
CCN(CC)CCCN1C=C2C(=O)C(C)(OC(=O)CCC(=O)OC)C(=O)C=C2C=C1C1CC1 (configuration not stated)	MrgX1 antag -5.5
Cc1cc(C)c(C#N)c(SCCN2CCOCC2)n1	none
O=C(CN1C(=O)NC2(CCCC2)C1=O)N1CCN(S(=O)(=O)c2ccccc2F)CC1	none
N/C(=N\OC(=O)Oc1ccccc1)c1ccc(Cl)cc1	RGS4 pot -9.5
CC(Oc1ccc(Cl)cc1Cl)c1nc(-c2ccc(NC(=O)c3cccnc3)cc2)no1 (configuration not stated)	RGS4 pot -7.86
CCCCN(CC)CCCNC(=O)C1CCN(c2ncnc3c2sc2cccc(F)c23)CC1	RGS4 pot -7.1
O=C(CCc1ccc(Oc2cc([N+](=O)[O-])cc([N+](=O)[O-])c2)cc1)N1CCCCCC1	RGS4 pot -10
COc1ccccc1C(CNC(=O)c1ccc(-c2ccccc2Cl)o1)N1CCCC1 (configuration not stated)	RGS4 pot -7.1
COCCN(C(=O)c1ccccc1F)c1nnc(-c2ccc(OC)cc2)s1	none
COc1cc2nc(N(CCN(C)C)C(=O)c3ccc4ccccc4c3)sc2cc1OC	none
CS(=O)(=O)C1=NSC2=NC(=O)/C(=C\c3ccc(OC(=O)c4ccco4)cc3)C(=N)N21	MrgX1 PAM 25
O=C(Nc1ncc2c(n1)-c1ccccc1CC2)c1cccc(Cl)c1	none
Cn1cccc1/C=N/n1c(-c2ccc(Cl)cc2)n[nH]c1=S	none
CCCCOc1ccc(Cl)cc1CSc1nnc(C)n1N	none
O=C(COc1ccc(S(=O)(=O)N2CCCC2)cc1)NCc1ccccn1	none
CN1/C(=C\C=Nc2ccc3ccccc3c2)C(C)(C)c2ccccc21	MrgX1 ag 83 (no result: RGS4 pot, RGS4 block)

Bioassay records: PubChem, Johns Hopkins Ion Channel Center
